The source of these data is ChEMBL document CHEMBL4837218, “Synthesis and in vitro antitumour activity of 4(R)-methyl-3-O-phosphonomethyl-α-l-threose nucleosides” (Eur J Med Chem, 2021).

Activity calls are given as the source filed them. The calls are words filed in the database; no cut-off is given here.

Assay [1] deals with MCF7. The assay is described as follows: Inhibition of colony formation in human MCF7 cells incubated for 24 hrs followed by medium removal and measured after 7 days by crystal violet staining based assay. Format: functional, cell-based. Conditions: dose 1-4 µM. Summed up: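 Cells seeded at 1 × 10³ per well in six-well plates and left overnight. Compound (DMSO solution) given in fresh medium for 24 h, then medium removed and plates grown another 7 days. Colonies washed with PBS, fixed in 4% paraformaldehyde 30 min, stained with 0.1% crystal violet 30 min, photographed and counted.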

Assay [2] deals with MCF7. The assay is described as follows: Cell cycle arrest in human MCF7 cells assessed as accumulation at G1 phase at 1 uM measured after 48 hrs by propidium iodide staining based flow cytometry (reference value: 70.09 %). Format: functional. On the technique in general: Flow cytometry measures light scatter and fluorescence of single cells or particles in a stream.
In assay [3] the test system is MCF7. Nature of the assay: Cell cycle arrest in human MCF7 cells assessed as accumulation at S phase at 2 uM measured after 48 hrs by propidium iodide staining based flow cytometry (reference value: 25.34 %). Format: functional.
The subject of assay [4] is MDA-MB-231. Nature of the assay: Cell cycle arrest in human MDA-MB-231 cells assessed as accumulation at G1 phase at 6 uM measured after 48 hrs by propidium iodide staining based flow cytometry (reference value: 46.28 %). Format: functional.
Assay [5] relates to MDA-MB-231. The assay is described as follows: Cell cycle arrest in human MDA-MB-231 cells assessed as accumulation at S phase at 6 uM measured after 48 hrs by propidium iodide staining based flow cytometry (reference value: 35.54 %). Format: functional.
Assay [6] has as its system MDA-MB-231. The assay is described as follows: Cell cycle arrest in human MDA-MB-231 cells assessed as accumulation at G1 phase at 9 uM measured after 48 hrs by propidium iodide staining based flow cytometry (reference value: 46.28%). Format: functional.
Assay [7] relates to MDA-MB-231. The assay is described as follows: Cell cycle arrest in human MDA-MB-231 cells assessed as accumulation at S phase at 9 uM measured after 48 hrs by propidium iodide staining based flow cytometry (reference value: 35.54 %). Format: functional.
Assay [8] concerns MCF7. Nature of the assay: Induction of apoptosis in human MCF7 cells assessed as early apoptotic cells at 1 uM measured after 48 hrs by Annexin V-FITC/propidium iodide staining based flow cytometric analysis (reference value: 3 %). Format: functional.
The subject of assay [9] is MCF7. Nature of the assay: Induction of apoptosis in human MCF7 cells assessed as late apoptotic cells at 2 uM measured after 48 hrs by Annexin V-FITC/propidium iodide staining based flow cytometric analysis (reference value: 0.6 %). Format: functional.
The test system of assay [10] is MCF7. Nature of the assay: Induction of apoptosis in human MCF7 cells assessed as late apoptotic cells at 4 uM measured after 48 hrs by Annexin V-FITC/propidium iodide staining based flow cytometric analysis (reference value: 0.6 %). Format: functional.
For assay [11], the system named is MDA-MB-231. Nature of the assay: Induction of apoptosis in human MDA-MB-231 cells assessed as early apoptotic cells at 9 uM measured after 48 hrs by Annexin V-FITC/propidium iodide staining based flow cytometric analysis (reference value: 1%). Format: functional.
Assay [12] relates to MCF7. Nature of the assay: Induction of mitochondrial membrane potential loss in human MCF7 cells assessed as red fluorescence intensity at 1 uM measured after 48 hrs by JC1 staining-based flow cytometry analysis (reference value: 91.9%). Format: functional.
Assay [13] concerns MDA-MB-231. The assay is described as follows: Induction of mitochondrial membrane potential loss in human MDA-MB-231 cells assessed as red fluorescence intensity at 9 uM measured after 48 hrs by JC1 staining-based flow cytometry analysis (reference value: 99.2 %). Format: functional.
Assay [14] deals with MCF7. The assay is described as follows: Induction of DNA damage in human MCF7 cells assessed as increase in Chk1 protein expression at 1 to 4 uM measured after 48 hrs by western blot analysis. Format: functional, cell-based. Conditions: dose 1-4 µM. Summed up:
(§1)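 Cells exposed to graded concentrations for 48 h, then proteins extracted. Run on SDS-PAGE (5–15% gels) and transferred to nitrocellulose. Blocked 2 h in 5% nonfat milk in PBS/0.1% Tween 20, primary antibody overnight at 4 °C, biotin-conjugated secondary 1 h. Visualized on X-ray film with densitometric quantitation; three independent experiments.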
In general terms: In western blotting, separated proteins are transferred to a membrane and probed.

Assay [15] relates to MCF7. Nature of the assay: Induction of apoptosis in human MCF7 cells assessed as increase in cleaved caspase 9 protein expression at 1 to 4 uM measured after 48 hrs by western blot analysis. Format: functional, cell-based. Conditions: dose 1-4 µM. Summed up:
(§2)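 MCF-7 and MDA-MB-231 breast cancer cells treated 48 h with a concentration series, then lysed for protein. SDS-PAGE on 5–15% gels, transfer to nitrocellulose. Blocked 2 h in 5% nonfat milk/PBS-0.1% Tween 20, primary antibodies overnight at 4 °C, biotin-conjugated secondary 1 h. X-ray film detection with densitometric quantification.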

Assay [16] deals with MDA-MB-231. Nature of the assay: Induction of apoptosis in human MDA-MB-231 cells assessed as increase in cleaved PARP protein expression at 3 to 9 uM measured after 48 hrs by western blot analysis. Format: functional, cell-based. To be noted: dose 3-9 µM. Summed up:
as §2

For assay [17], the system named is MDA-MB-231. The assay is described as follows: Induction of apoptosis in human MDA-MB-231 cells assessed as increase in cleaved caspase 7 protein expression at 3 to 9 uM measured after 48 hrs by western blot analysis. Format: functional, cell-based. Conditions: dose 3-9 µM. Summed up:
as §2

The test system of assay [18] is MDA-MB-231. Nature of the assay: Inhibition of PI3K/AKT signalling pathway in human MDA-MB-231 cells assessed as downregulation of AKT phosphorylation at Ser473 residue at 3 to 9 uM measured after 48 hrs by Western blot analysis. Format: cell-based. Conditions: dose 3-9 µM. Summed up: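 After 48 h exposure to compound at several concentrations, cells collected and proteins extracted. SDS-PAGE on 5–15% gels, transfer to nitrocellulose, blocking 2 h in 5% nonfat milk in PBS/0.1% Tween 20, primary antibodies overnight at 4 °C, biotin-conjugated secondary 1 h. Detection on X-ray film; band densitometry.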

Assay [19] deals with MCF7. Nature of the assay: Induction of G2/M phase cell cycle arrest in human MCF7 cells assessed as upregulation of cdc25c protein expression at 4 uM measured after 48 hrs in presence of cdc25c inhibitor, NSC663284 by western blot analysis. Format: functional, cell-based. Summed up:
(§3)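 Four groups (untreated, test compound, 0.3 NSC663284, combination) treated 48 h before protein extraction. Lysates resolved by SDS-PAGE (5–15%) and blotted to nitrocellulose. Blocked 2 h in 5% milk/PBS-0.1% Tween 20, primary antibody overnight at 4 °C, biotinylated secondary 1 h. Detected on X-ray film and quantified by densitometry.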

For assay [20], the system named is MCF7. Nature of the assay: Induction of G2/M phase cell cycle arrest in human MCF7 cells assessed as downregulation of p-cdc2 protein expression at 4 uM measured after 48 hrs in presence of cdc25c inhibitor, NSC663284 by western blot analysis. Format: functional, cell-based. A digest of the protocol: as §3
Assay [21] relates to MDA-MB-231. The assay is described as follows: Induction of G2/M phase cell cycle arrest in human MDA-MB-231 cells assessed as upregulation of cdc25c protein expression at 9 uM measured after 48 hrs in presence of cdc25c inhibitor, NSC663284 by western blot analysis. Format: functional, cell-based.
For assay [22], the system named is MDA-MB-231. The assay is described as follows: Induction of G2/M phase cell cycle arrest in human MDA-MB-231 cells assessed as upregulation of p-cdc25c protein expression at 9 uM measured after 48 hrs in presence of cdc25c inhibitor, NSC663284 by western blot analysis. Format: functional, cell-based.
In assay [23] the test system is MCF7. The assay is described as follows: Induction of apoptosis in human MCF7 cells assessed as increase in cleaved caspase 3 protein expression at 4 uM measured after 48 hrs in presence of cdc25c inhibitor, NSC663284 by western blot analysis. Format: functional, cell-based. Summed up: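 Four arms per cell line: untreated, test compound, 0.3 µM NSC663284 alone, and combination. Proteins harvested after 48 h and resolved by SDS-PAGE on 5–15% gels, transferred to nitrocellulose. Blocked 2 h in milk/PBS-Tween, primary antibodies overnight at 4 °C, biotin-conjugated secondary. Read on X-ray film with densitometry.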

Assay [24] relates to MCF7. The assay is described as follows: Induction of G2/M phase cell cycle arrest in human MCF7 cells assessed as upregulation of p-cdc25c at ser216 residue protein expression at 4 uM measured after 48 hrs by western blot analysis. Format: functional, cell-based. Summed up:
as §1

`C[C@H]1O[C@@H](n2cnc3c(N)nc(F)nc32)[C@H](O)[C@H]1OCP(=O)([O-])[O-].[Na+].[Na+]`: the inhibition entry in assay [1] is “Dose-Dependent Effect”. Moreover, the Activity came to 63.54% in [2]; 38.69% in [3]; 37.3% in [4]; 31.86% in assay [5]; 33.66% in assay [6]; 32.34% in [7]. In addition, the Activity was found to be 15.5% in [8]; 6.5% in assay [9]; 8.7% in [10]; 24.8% in [11]; 90.9% in assay [12]; 37% in assay [13]. Moreover, the result in assay [14], in assay [15], in assay [16], in [17] and in assay [24] was Active. For the same compound, in assay [18], the inhibition entry was “Active”. Also, the result in [19], in assay [20], in assay [21], in [22] and in [23] was inactive.
